Values after ≈ are worked out from the molar mass of the structure shown. Read-outs that look alike come from different tables or passages of the source.
Experiments:
[1] = test system: K. pneumoniae ATCC 33495::pGDP2 (NDM-1); assay: Meropenem rescue and MIC, antimicrobial susceptibility test; format: cell-based, Klebsiella pneumoniae; settings: for MIC: Klebsiella pneumoniae
E. coli BW25113 (WT) = assay: Cell penetration / intracellular accumulation assay; format: cell-based, Escherichia coli; settings: 50 μM, wild-type E. coli
Method in brief: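 E. coli BW25113 (wild type) cells were incubated with the test compound at 50 μM (reference chelator at 50 or 100 μM) for 10 min at 37 °C. Cells were spun through ice-cold silicone oil (12,000g, 2 min), resuspended in water and lysed by three freeze–thaw cycles. The debris pellet was extracted with MeOH. Pooled extracts were quantified by UPLC–Q-TOF targeted MS/MS against a calibration curve. Biological and technical triplicates.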

E. coli = assay: MIC of single agent, antimicrobial susceptibility test; format: cell-based; settings: Escherichia coli
[2] = test system: E. coli expressing blaNDM-1; assay: Meropenem rescue concentration, antimicrobial susceptibility test; format: cell-based, Escherichia coli; settings: rescue concentration at meropenem 2 μg/mL, MHB
Method in brief: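 Checkerboard broth microdilution in Mueller–Hinton broth against E. coli carrying the plasmid-borne MBL gene. Meropenem used five 2-fold dilutions and the test compound six 2-fold dilutions, within 0.5–64 μg/mL; the test compound was dissolved in water or 50% methanol. Inoculum was adjusted to OD625 0.08–0.10, then diluted 200-fold. Incubation was 20 h static at 37 °C, read at OD600. RC is the compound concentration restoring susceptibility at meropenem 2 μg/mL. ≥2 replicates.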

NDM-1 = NDM-1 (Klebsiella pneumoniae, UniProt C7C422); assay: In vitro enzyme inhibition assay, purified recombinant NDM-1; format: biochemical
Sequence of NDM-1 (C7C422 29-270, looked up, species assumed): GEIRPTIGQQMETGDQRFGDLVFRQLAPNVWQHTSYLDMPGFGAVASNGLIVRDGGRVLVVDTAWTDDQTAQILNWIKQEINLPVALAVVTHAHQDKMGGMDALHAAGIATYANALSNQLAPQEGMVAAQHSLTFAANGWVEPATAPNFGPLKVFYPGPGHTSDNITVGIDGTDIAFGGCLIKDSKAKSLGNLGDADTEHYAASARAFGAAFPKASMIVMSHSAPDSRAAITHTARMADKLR
Method in brief: (§1)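 Purified recombinant enzyme at 4 nM was preincubated 5–10 min at RT with varying inhibitor concentrations. Buffer was 50 mM HEPES pH 7.5, 0.2% DMSO, 1% PEG 4000, with either 10 μM ZnSO4 or no zinc (Chelex-100-treated, 2 h, filtered). Reactions were started with nitrocefin (30 μM final, A490) or meropenem (50 μM final, A300) and followed 60 s. IC50 came from the linear portion of progress curves. Duplicates.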

[3] = Zn2+ affinity by competition with colorimetric PAR assay; format: binding; settings: read-out: Kd,Zn2; PAR 100 μM, ZnSO4 10 μM, pH 7.5, 3 h at 25 °C
Method in brief: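 The test compound was titrated into Chelex-100-treated 20 mM HEPES, 100 mM NaCl, pH 7.5, containing PAR 100 μM and ZnSO4 10 μM, then incubated 3 h at 25 °C. Zn2+ displacement from PAR was read as the fall in absorbance at 492 nm. Kd was estimated from the known PAR stability constant at pH 7.4.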

IMP-7 = assay: In vitro enzyme inhibition assay, purified recombinant IMP-7; format: biochemical; settings: read-out: IC50 IMP-7 - Zn; Zn2+-depleted (Chelex-100-treated) buffer
Method in brief: as §1

VIM-2 = VIM-2 (Escherichia coli, UniProt Q5U7L7); assay: In vitro enzyme inhibition assay, purified recombinant VIM-2; format: biochemical
Method in brief: as §1

[4] = test system: A. baumannii ATCC 17978::pROTO2 (NDM-1); assay: Meropenem rescue and MIC, antimicrobial susceptibility test; format: cell-based, Acinetobacter baumannii; settings: rescue concentration at meropenem 2 μg/mL
[5] = IC50 NDM-1 + Zn, Zn2+-supplemented (10 μM) buffer
[6] = IC50 NDM-1 - Zn, Zn2+-depleted (Chelex-100-treated) buffer

## C[C@@H](O)[C@H]1C(=O)N2C(C(=O)O)=C(S[C@@H]3CN[C@H](C(=O)N(C)C)C3)[C@H](C)[C@H]12 [meropenem, reference compound]
[1]; ATCC33495, read-out: Meropenem MIC (Table 3 footnote b)
  MIC: 16 to 32 µg/mL (≈ 41.7 to 83.4 µM)
E. coli BW25113 (WT); 10 min 37 °C
  intracellular accumulation: 43.9 nmol/10^12 CFU
E. coli; read-out: MIC of meropenem against resistant E. coli
  MIC: 64 µg/mL

## CC(C)(S)C(NC[C@H](NC[C@H](N)C(=O)O)C(=O)O)C(=O)O (stereo in doubt) [Compound 15, (S)-2-(((S)-2-(((S)-2-Amino-2-carboxyethyl)amino)-2-carboxyethyl)amino)-3-mercapto-3-methylbutanoic Acid]
[2]
  RC in MHB, NDM-1: 32 µg/mL
[1]; ATCC33495, read-out: MIC of compound (Table 3 footnote c)
  MIC: 16 to 32 µg/mL
NDM-1; [5]
  IC50: 56.1 ± 2.5 µM
NDM-1; [6]
  IC50: 98.6 ± 4 µM
[3]
  Kd: 0.0023 ± 0.0004 µM
IMP-7
  IC50: > 500 µM
VIM-2
  IC50: 361 ± 29 µM
E. coli; read-out: MIC (antimicrobial activity)
  MIC: 64 µg/mL

## N[C@@H](CN[C@@H](CN[C@@H](CC(=O)O)C(=O)O)C(=O)O)CSc1ccccc1 [Compound 4]
[2]
  RC in MHB, NDM-1: 8 µg/mL
[1]; rescue concentration at meropenem 2 μg/mL, MHB
  RC in MHB, K. pneumoniae ATCC 33495::pGDP2 (NDM-1): 8 μg/mL
NDM-1; [5]
  IC50: 12.5 ± 0.8 µM
NDM-1; [6]
  IC50: 150 ± 16 µM
[3]
  Kd: 0.0004 ± 7e-05 µM
IMP-7
  IC50: 32 ± 3.1 µM
E. coli BW25113 (WT)
  intracellular accumulation increase relative to AMA: 1.5 fold
[4]
  RC in MHB, A. baumannii ATCC 17978::pROTO2 (NDM-1): 8 μg/mL
VIM-2
  IC50: 246 ± 23 µM
